ChEMBL document CHEMBL4610036, “Discovery of small molecule antagonists of chemokine receptor CXCR6 that arrest tumor growth in SK-HEP-1 mouse xenografts as a model of hepatocellular carcinoma” (Bioorg Med Chem Lett, 2020)
Calls of active or inactive are those of the source. No cut-off for these calls is given here.

Key:
[1] = molecular target: T1, C-X-C chemokine receptor type 6 (Homo sapiens, UniProt O00574); assay: Antagonist activity at Prolink-tagged human CXCR6 receptor assessed as inhibition of CXCL16-induced beta-arrestin recruitment by DiscoveRx cell based assay
Target sequence in this assay (O00574 whole entry): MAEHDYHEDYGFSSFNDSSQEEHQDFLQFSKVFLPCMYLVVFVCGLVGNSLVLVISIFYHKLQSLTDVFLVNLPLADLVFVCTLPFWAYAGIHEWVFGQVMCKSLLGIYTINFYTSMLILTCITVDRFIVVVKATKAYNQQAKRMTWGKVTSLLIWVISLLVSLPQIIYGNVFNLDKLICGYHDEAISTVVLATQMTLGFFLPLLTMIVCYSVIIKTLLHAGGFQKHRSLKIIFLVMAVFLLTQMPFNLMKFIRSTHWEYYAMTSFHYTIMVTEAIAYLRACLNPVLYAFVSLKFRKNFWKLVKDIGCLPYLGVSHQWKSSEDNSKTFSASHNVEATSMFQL

[2] = molecular target: T1, C-X-C chemokine receptor type 6; assay: Antagonist activity at Prolink-tagged human CXCR6 receptor assessed as inhibition of CXCL16-induced beta-arrestin recruitment by DiscoveRx cell based assay relative to control; design: concentration or dose not given beside the values
How it was run: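 CXCR6 β-arrestin cells in assay media without G418/hygromycin, 800 cells/well, grown overnight at 37 °C; compounds added acoustically (DMSO ≤0.3%), then 20 nM CXCL16 (final) for 90 min at 37 °C. PathHunter luminescence read. Normalized between CXCL16-alone and no-ligand wells; four-parameter fit with Hill slope fixed at 1; at least two runs on different days, averaged pIC50 ± SD.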
Target sequence in this assay (O00574 whole entry, looked up): as the sequence (O00574 whole entry) above

[3] = molecular target: T1, C-X-C chemokine receptor type 6; assay: Antagonist activity at Prolink-tagged human CXCR6 receptor assessed as inhibition of forskolin-induced cAMP accumulation by DiscoveRx cell based assay; format: functional
How it was run: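 Lance Ultra TR-FRET cAMP assay in CXCR6 β-arrestin cells, 500 cells/well in OptiMEM/2% FBS, grown overnight. Compound added, then forskolin (2.5 mM stock) in HBSS/HEPES/BSA/RO-20-1724 with or without 20 nM CXCL16, 30 min at room temperature. Eu-cAMP tracer and ULight anti-cAMP antibody added, read after 30 min. Curve fit with Hill slope 1; ≥2 independent runs.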
Target sequence in this assay (O00574 whole entry): as above

[4] = molecular target: T1, C-X-C chemokine receptor type 6; assay: Antagonist activity at Prolink-tagged human CXCR6 receptor assessed as inhibition of forskolin-induced cAMP accumulation by DiscoveRx cell based assay relative to control; format: functional; design: concentration or dose not given beside the values
How it was run: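 CXCR6 β-arrestin cells in OptiMEM with 2% FBS, 500 cells/well, grown overnight; compounds added, then forskolin with 20 nM CXCL16 (stock concentrations) in HBSS/HEPES/BSA with RO-20-1724, 30 min at room temperature. cAMP read by LANCE Ultra TR-FRET after a further 30 min. Hill slope fixed at 1; at least two runs on different days, averaged pIC50 ± SD.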
Target sequence in this assay (O00574 whole entry, looked up): as the sequence (O00574 whole entry) above

Row | SMILES | IC50 [1] | inhibition ([2]; concentration not given here) | IC50 [3] | inhibition ([4]; concentration not given here) | inhibition [2] | inhibition [4]
1 | COc1cc(C(=O)N[C@@H]2C[C@H]3CCC[C@@H](C2)N3CC(=O)Nc2cccc(Cl)c2)cc(OC)c1OC | 0.41 µM | 105% | 4.3 µM | 97% | – | –
2 | COc1cc(C(=O)N[C@@H]2C[C@H]3CCC[C@@H](C2)N3Cc2ccccc2Cl)cc(OC)c1OC | 6.8 µM | 99% | 11.5 µM | 101% | – | –
3 | COc1cc(C(=O)N[C@@H]2C[C@H]3CCC[C@@H](C2)N3CC(=O)Nc2ccc(Cl)c(Cl)c2)cc(OC)c1OC | 0.35 µM | 103% | 1.8 µM | 101% | – | –
4 | COc1cc(C(=O)N[C@@H]2C[C@H]3CCC[C@@H](C2)N3Cc2cn3ccccc3n2)cc(OC)c1OC | > 50 µM | – | > 50 µM | – | inactive | inactive
5 | COc1cc(C(=O)N[C@@H]2C[C@H]3CCC[C@@H](C2)N3CC(=O)Nc2cc(Cl)ccc2Cl)cc(OC)c1OC | 0.13 µM | 99% | 0.7 µM | 101% | – | –
6 | COc1cc(C(=O)N[C@@H]2C[C@H]3CCC[C@@H](C2)N3CC(=O)Nc2ccccc2C(F)(F)F)cc(OC)c1OC | 0.64 µM | 101% | 7.9 µM | 105% | – | –
7 | COc1cc(C(=O)N[C@@H]2C[C@H]3CCC[C@@H](C2)N3CC(=O)Nc2ccc(Cl)cc2)cc(OC)c1OC | 1.5 µM | 101% | 14.2 µM | 93% | – | –
8 | COc1cc(C(=O)N[C@@H]2C[C@H]3CCC[C@@H](C2)N3Cc2nc3ccccc3s2)cc(OC)c1OC | 0.3 µM | 101% | 7.9 µM | 85% | – | –
9 | COc1cc(C(=O)N[C@@H]2C[C@H]3CC[C@@H](C2)N3CC(=O)Nc2ccccc2)cc(OC)c1OC | – | 63% | > 40 µM | – | – | inactive
10 | COc1cc(C(=O)N[C@@H]2C[C@H]3CCC[C@@H](C2)N3CC(=O)Nc2cccc(Br)c2)cc(OC)c1OC | 0.35 µM | 104% | 3.8 µM | 92% | – | –
11 | COc1cc(C(=O)N[C@@H]2C[C@H]3CCC[C@@H](C2)N3CC(=O)Nc2ccccc2)cc(OC)c1OC | 5.8 µM | 65% | 30.6 µM | 86% | – | –
12 | O=C(CN1[C@@H]2CCC[C@H]1C[C@H](NC(=O)c1ccc3c(c1)OCO3)C2)Nc1ccc(Cl)cc1 | > 40 µM | – | 5.3 µM | 84% | inactive | –
13 | COc1cc(C(=O)N[C@@H]2C[C@H]3CCC[C@@H](C2)N3Cc2nc3c(F)cccc3s2)cc(OC)c1OC | 0.11 µM | 103% | 1.9 µM | 105% | – | –
14 | COc1cc(C(=O)N[C@@H]2C[C@H]3CCC[C@@H](C2)N3Cc2ccc3ccccc3n2)cc(OC)c1OC | 6.7 µM | 88% | 40.3 µM | 88% | – | –
15 | COc1cc(C(=O)N[C@@H]2C[C@H]3CCC[C@@H](C2)N3Cc2cccc(Cl)c2)cc(OC)c1OC | 9.5 µM | 97% | 14.8 µM | 100% | – | –
16 | COc1cc(C(=O)N[C@@H]2C[C@H]3CCC[C@@H](C2)N3Cc2ccc3ccccc3c2)cc(OC)c1OC | 3.4 µM | 94% | 47.3 µM | 30% | – | –
17 | COc1cc(C(=O)N[C@@H]2C[C@H]3CCC[C@@H](C2)N3CC(=O)Nc2ccccc2Br)cc(OC)c1OC | 0.16 µM | 105% | 0.9 µM | 104% | – | –
18 | COc1cc(C(=O)N[C@@H]2C[C@H]3CCC[C@@H](C2)N3CC(=O)Nc2ccc(Cl)cc2Cl)cc(OC)c1OC | 0.16 µM | 105% | 0.9 µM | 105% | – | –
19 | COc1cc(C(=O)N[C@@H]2C[C@H]3CCC[C@@H](C2)N3CC(=O)c2nc3ccccc3s2)cc(OC)c1OC | 12.7 µM | 75% | > 50 µM | – | – | inactive
20 | COc1cccc(CN2[C@@H]3CCC[C@H]2C[C@H](NC(=O)c2cc(OC)c(OC)c(OC)c2)C3)c1 | > 50 µM | – | > 50 µM | – | inactive | inactive

Row | SMILES | IC50 [1] | inhibition ([2]; concentration not given here) | IC50 [3] | inhibition ([4]; concentration not given here) | inhibition [2] | inhibition [4]
21 | COc1cc(C(=O)N[C@@H]2C[C@H]3CCC[C@@H](C2)N3CC(=O)Nc2ccccc2C#N)cc(OC)c1OC | 0.93 µM | 91% | 7 µM | 105% | – | –
22 | COc1ccccc1CN1[C@@H]2CCC[C@H]1C[C@H](NC(=O)c1cc(OC)c(OC)c(OC)c1)C2 | > 50 µM | – | > 50 µM | – | inactive | inactive
23 | CCOC(=O)c1ccccc1NC(=O)CN1[C@@H]2CCC[C@H]1C[C@H](NC(=O)c1cc(OC)c(OC)c(OC)c1)C2 | 1.6 µM | 79% | 6.9 µM | 96% | – | –
24 | COc1cc(C(=O)N[C@@H]2C[C@H]3CCC[C@@H](C2)N3CC(=O)Nc2c(Cl)cccc2Cl)cc(OC)c1OC | 38.2 µM | 57% | > 40 µM | – | – | inactive
25 | COc1cc(C(=O)N[C@@H]2C[C@H]3CCC[C@@H](C2)N3CC(=O)Nc2cc(C)ccc2C)cc(OC)c1OC | 0.61 µM | 105% | 16.5 µM | 108% | – | –
26 | COc1cc(C(=O)N[C@@H]2C[C@H]3CCC[C@@H](C2)N3CC(=O)Nc2cc(Cl)cc(Cl)c2)cc(OC)c1OC | 0.31 µM | 104% | 1.3 µM | 96% | – | –
27 | COc1cc(C(=O)N[C@@H]2C[C@H]3CCC[C@@H](C2)N3CC(=O)Nc2cccc(Cl)c2Cl)cc(OC)c1OC | 0.12 to 0.16 µM | 96 to 102% | 0.41 to 25.6 µM | 39 to 78% | – | –
28 | COc1cc(C(=O)N[C@@H]2C[C@H]3CCC[C@@H](C2)N3Cc2nc3ccccc3[nH]2)cc(OC)c1OC | 10.5 µM | 84% | > 40 µM | – | – | inactive
29 | COc1cc(C(=O)N[C@@H]2C[C@H]3CCC[C@@H](C2)N3CC(=O)Nc2cccc(C)c2)cc(OC)c1OC | 1.8 µM | 102% | 17.9 µM | 92% | – | –
30 | COc1cc(C(=O)N[C@@H]2C[C@H]3CCC[C@@H](C2)N3Cc2ccc(Cl)cc2)cc(OC)c1OC | 23.7 µM | 90% | 38.6 µM | 58% | – | –
31 | COc1ccc(C(=O)N[C@@H]2C[C@H]3CCC[C@@H](C2)N3CC(=O)Nc2ccc(Cl)cc2)cc1 | > 40 µM | – | 5.9 µM | 94% | inactive | –
32 | COc1cc(C(=O)N[C@@H]2C[C@H]3CCC[C@@H](C2)N3Cc2nc3cccc(Cl)c3s2)cc(OC)c1OC | 0.26 µM | 102% | 8.9 µM | 93% | – | –
33 | COc1cccc(NC(=O)CN2[C@@H]3CCC[C@H]2C[C@H](NC(=O)c2cc(OC)c(OC)c(OC)c2)C3)c1 | 5.8 µM | 96% | 51 µM | 93% | – | –
34 | COc1cc(C(=O)N[C@@H]2C[C@H]3CCC[C@@H](C2)N3Cc2nc3c(OC)cccc3s2)cc(OC)c1OC | 3.1 µM | 86% | > 50 µM | – | – | inactive
35 | COc1cc(C(=O)N[C@@H]2C[C@H]3CCC[C@@H](C2)N3Cc2nc3c(C)cccc3s2)cc(OC)c1OC | 0.25 µM | 100% | 4.8 µM | 86% | – | –
36 | COc1cc(C(=O)N[C@@H]2C[C@H]3CCC[C@@H](C2)N3CC(=O)Nc2ccccc2F)cc(OC)c1OC | 0.62 µM | 103% | 6.5 µM | 99% | – | –
37 | COc1cc(C(=O)N[C@@H]2C[C@H]3CCC[C@@H](C2)N3CC(=O)Nc2c(C)cccc2C)cc(OC)c1OC | > 40 µM | – | > 40 µM | – | inactive | inactive
38 | COc1cc(C(=O)N[C@@H]2C[C@H]3CCC[C@@H](C2)N3CC(=O)Nc2ccccc2C)cc(OC)c1OC | 0.79 µM | 104% | 9.3 µM | 101% | – | –
39 | COc1cc(C(=O)N[C@@H]2C[C@H]3CCC[C@@H](C2)N3Cc2nc3ccccc3o2)cc(OC)c1OC | 6.9 µM | 83% | > 50 µM | 26% | – | –
40 | COc1cc(C(=O)N[C@@H]2C[C@H]3CCC[C@@H](C2)N3Cc2cc3ccccc3[nH]2)cc(OC)c1OC | 23.7 µM | 64% | > 50 µM | – | – | inactive
